NPY-Y1 antag: antagonists of human neuropeptide Y receptor Y1 | HEK293-CNG Y1 cells, membrane potential fluorescence; NPY at EC95, then isoproterenol | P25929 | 200,000 tested, 1% active | inhibition, % at 3.6 µM;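 active means inhibition above the campaign mean inhibition of all tested compounds plus 3 SD, cut at about 20% in these data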
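Material: HEK293 cells co-expressing NPY Y1 receptor and cyclic-nucleotide gated channel. Timing: compound incubation 1 h at room temperature, readout 45 min post-stimulation. Signal: fluorescence, membrane potential probe.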
NPY Y2 blocker: antagonists of human neuropeptide Y receptor Y2; NPY-Y2 expressing cells, antagonist mode; inhibition, % at 2.7 µM; 140,000 tested, 0.99% active; AID 793; in the data active means inhibition above about 17%
KCC2 mod: KCC2 (human) Cl- transport modulation; B-score of Tl+ flux slope (higher = more flux/activation; lower = inhibition) at 10 µM; AID 1456; 190,000 tested, 2.2% active; KCC2 cells, thallium flux FluoZin-2 fluorescence;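 active means thallium flux slope and its plate-corrected score both differing from the plate sample mean at a set confidence after two filtering rounds, in either direction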;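 further: slope of fluorescence scaled to starting intensity during 10 to 20 s after thallium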
NPY2 pot ag: potentiates or activates human NPY-Y2 receptor | P49146 | cells expressing NPY-Y2, potentiator/agonist read-out | activation, % at 3.6 µM | 220,000 tested, 0.45% active; in the data active means activation above about 27%;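 further: cells stimulated with NPY near EC25 plus isoproterenol at EC100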
NPY-Y1 PAM-ag: human NPY-Y1 potentiation or agonism, primary screen. activation, % at 3.6 µM. AID 1304. NPY-Y1 expressing cells, potentiator/agonist activation. 220,000 tested, 0.37% active. P25929; in the data active means activation above about 33%, passing the limit was not always enough;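 further: cells stimulated with NPY at EC10 then isoproterenol at EC100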
Furin inh: human furin inhibition; AID 463115; purified furin, fluorogenic substrate cleavage; 220,000 tested, 0.061% active; inhibition, % at 20 µM or 30 µM; P09958; in the data active means inhibition above about 25%
Target sequence (P09958 108-714 limits assumed): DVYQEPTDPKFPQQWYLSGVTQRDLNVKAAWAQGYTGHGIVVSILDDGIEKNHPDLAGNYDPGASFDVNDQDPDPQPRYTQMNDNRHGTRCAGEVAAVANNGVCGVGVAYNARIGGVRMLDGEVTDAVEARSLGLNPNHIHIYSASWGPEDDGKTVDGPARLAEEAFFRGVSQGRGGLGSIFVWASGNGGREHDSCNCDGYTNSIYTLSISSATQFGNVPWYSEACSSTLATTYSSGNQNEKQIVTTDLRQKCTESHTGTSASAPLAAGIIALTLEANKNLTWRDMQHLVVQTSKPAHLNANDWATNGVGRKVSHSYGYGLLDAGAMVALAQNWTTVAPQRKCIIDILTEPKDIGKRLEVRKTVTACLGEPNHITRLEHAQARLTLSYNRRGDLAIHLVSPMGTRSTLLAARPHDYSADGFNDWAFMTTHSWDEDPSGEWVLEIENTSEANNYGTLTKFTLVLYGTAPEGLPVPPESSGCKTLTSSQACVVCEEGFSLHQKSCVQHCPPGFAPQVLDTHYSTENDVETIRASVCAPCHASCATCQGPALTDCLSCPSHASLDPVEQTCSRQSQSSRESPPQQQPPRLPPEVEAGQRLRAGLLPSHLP
KCC2 secondary: confirmation of human KCC2 transport modulators; shares compounds with KCC2 mod; HEK293-KCC2, thallium flux, FluoZin2 fluorescence; hits give high values; normalised thallium flux (F/F0 slope) at 10 µM; 3,700 tested, 15% active;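 active means thallium flux slope above the same plate's solvent-only control mean plus 3 SD; inconclusive means the two replicate wells disagree; inactive means no significant difference from solvent-only control wells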
KCC2 bumet counter: thallium flux despite bumetanide block in KCC2 cells, secondary assay 3. shares compounds with KCC2 mod. HEK293-KCC2 + bumetanide/ouabain, thallium flux FluoZin2; hits give high values. normalized thallium flux at 10 µM. 3,700 tested, 49% active. AID 1714;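 active means thallium entry rate above the same plate's blocked-transporter control wells by more than 3 SD; inconclusive means the two repeat wells disagree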;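 further: raw slope of fluorescence over initial fluorescence between 10 and 20 s after thallium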
KCC2 secondary2: KCC2 (human) modulation, second secondary assay; shares compounds with KCC2 mod; normalized thallium flux at 10 µM; HEK293-KCC2, thallium flux FluoZin2 fluorescence; actives lie on both sides; F/F0 rise rate, 10–20 s post-thallium; 3,700 tested, 23% active;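 active means thallium flux slope more than 3 SD above or below the plate's solvent-only control mean, mostly below; inconclusive means the two repeat wells disagreed; inactive means no significant shift from solvent-only controls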
HEK293 Tl flux: acts in parental HEK cells, KCC2 counter-screen; shares compounds with KCC2 mod; HEK293 parental cells, thallium flux FluoZin2, ouabain; baseline-ratio fluorescence slope, 10–20 s after thallium; thallium flux rate (normalised fluorescence) at 10 µM; 3,700 tested, 46% active; AID 1716;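 active means thallium flux rate significantly above the same plate's solvent-only control wells, beyond their mean plus 3 SD; inconclusive means the two replicate wells gave conflicting results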
KCC2 retest ouab: KCC2 (human) modulation, ouabain retest. shares compounds with KCC2 mod. HEK293-KCC2, thallium flux FluoZin2 fluorescence; bidirectional: low = inhibitor, high = activator. raw Tl+ flux slope (below DMSO = inhibition, above = activation) at 10 µM. 3,700 tested, 48% active. AID 1717;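 active means thallium flux slope beyond 3 SD from same-plate DMSO control mean in most replicates, usually higher, sometimes lower; inconclusive means repeat tests gave conflicting results; inactive means no significant difference from controls in most replicates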;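 further: slope of initial-normalized fluorescence between seconds 10 and 20 after thallium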
HEK293 Tl flux2: acts in parental HEK cells, second KCC2 counter-screen. shares compounds with KCC2 mod. HEK293 parental, thallium flux FluoZin-2 fluorescence slope. thallium flux slope at 10 µM. 3,700 tested, 33% active;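 active means thallium flux slope above the same plate's solvent-control mean plus 3 SD in both duplicate wells; inconclusive means duplicate wells that disagreed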;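 further: run without ouabain in cells lacking the KCC2 cotransporter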
A number is an active result; - = inactive; ? = inconclusive; . = no result given. In the library only some 3.7% were active in any assay of this set; here they are far more common.

SMILES	NPY-Y1 antag	NPY Y2 blocker	KCC2 mod	NPY2 pot ag	NPY-Y1 PAM-ag	Furin inh	KCC2 secondary	KCC2 bumet counter	KCC2 secondary2	HEK293 Tl flux	KCC2 retest ouab	HEK293 Tl flux2
CC(C)(CN)CC(=O)O	.	.	-	-	-	-	.	.	.	.	.	.
CC(C)n1c(O)c(C=NCc2cccnc2)c(=O)[nH]c1=S	.	.	-	-	-	-	.	.	.	.	.	.
O=c1[nH]c(=O)n(Cc2ccc(F)cc2)c(O)c1C=NCc1cccnc1	-	-	4.42	-	-	-	-	-	-	-	-	-
NNC(=O)c1ccc(Cl)cc1	-	-	4.35	-	-	-	-	-	-	-	-	-
CC(C)c1oc(=O)cc2c1[C@@H](O)[C@H]1OC(=O)[C@@]3(C)C[C@@H](O)[C@@H](O)[C@@]2(C)C13 (some centres not stated)	-	-	5.52	-	-	-	-	-	-	?	-	-
CC1(C)C(C(=O)NN2C(=O)c3ccccc3C2=O)C1(C)C	-	-	-	-	-	-	.	.	.	.	.	.
COc1ccc(-n2c(=O)[nH]c3ccccc3c2=O)cc1	-	-	-	-	-	-	-	-	-	-	-	-
Cc1nc2cc(C(F)(F)F)ccc2n1C1CCN(Cc2nnnn2Cc2ccc3c(c2)OCO3)CC1	-	-	-4.7	-	-	-	-	-	?	-	?	-
Cc1nc2cc(C(F)(F)F)ccc2n1C1CCN(Cc2nnnn2Cc2cccs2)CC1	-	-	-	-	-	-	.	.	.	.	.	.
O=C(COc1ccc(Cl)cc1Cl)N1CCN(C/C=C/c2ccccc2)CC1	-	-	-6.81	-	-	-	-	-	-	-	-	-
C=CC1CN2CCC1CC2C(OC(C)=O)c1ccnc2ccc(OC)cc12 (configuration not stated)	.	.	-	-	-	-	.	.	.	.	.	.
CNc1ccc2oc(C[C@H]3O[C@@]4(CC[C@H]3C)O[C@H]([C@H](C)C(=O)c3ccc[nH]3)[C@H](C)C[C@H]4C)nc2c1C(=O)O	.	.	7.45	.	.	-	-	0.00925	-	?	?	-
CNc1cc(Cl)c2nonc2c1[N+](=O)[O-]	-	.	-4.64	-	-	-	-	0.00696	?	-	-	-
CCCCn1c(O)c(/C=C/C=Nc2ccccc2)c(=O)[nH]c1=O	-	-	-4.7	-	-	-	0.00255	-0.00181	0.0247	0.0019	0.00842	0.007
O=C1C2CCCN2C(c2cccnc2)N1c1nccs1 (configuration not stated)	-	-	3.16	-	-	-	-	?	-	-	-	-
CCCC(=O)OCC[N+](C)(C)C	-	-	4.93	-	-	-	?	-	-	-	-	-
CCCCCCCSc1cc(OC)c(CCN(C)C)cc1OC	-	-	.	-	-	-	.	.	.	.	.	.
O=c1[nH]c(=S)n(Cc2ccco2)c(O)c1C=NCc1cccs1	-	-	-3.21	-	-	-	-	-	?	-	0.0198	-
CCN(CC)CCCN=Cc1c(O)n(CCc2ccc(OC)c(OC)c2)c(=O)[nH]c1=O	-	-	-6.21	-	-	-	-	-	-	?	-	?
COc1ccccc1NC1(C#N)CCCCC1	-	.	-	-	-	-	.	.	.	.	.	.
O=c1[nH]c(O)c(N=Nc2cc([N+](=O)[O-])ccc2O)c(=O)[nH]1	-	.	.	-	-	-	-	?	-	-	-	-
O=C(Nc1ccc(F)cc1)c1c(O)c2c(n(Cc3ccccc3)c1=O)CCCC2	-	-	-	-	-	-	.	.	.	.	.	.
Cc1ccc(C2=CCNCC2)cc1	-	.	-	-	-	-	.	.	.	.	.	.
Cc1c(N)c(C)c([N+](=O)[O-])c(C)c1[N+](=O)[O-]	-	.	-	-	-	-	.	.	.	.	.	.
Cc1ccccc1NP(=O)(Oc1ccccc1F)Oc1ccccc1F	-	-	-	-	-	-	.	.	.	.	.	.
SMILES	NPY-Y1 antag	NPY Y2 blocker	KCC2 mod	NPY2 pot ag	NPY-Y1 PAM-ag	Furin inh	KCC2 secondary	KCC2 bumet counter	KCC2 secondary2	HEK293 Tl flux	KCC2 retest ouab	HEK293 Tl flux2
CCC(C)n1c(O)c(C=Nc2cccc(C(F)(F)F)c2)c(=O)[nH]c1=S (configuration not stated)	-	-	-	-	-	-	-	0.0183	-	0.0193	0.0248	0.0146
COc1cccc(-n2c(-c3ccoc3)nc3ccccc3c2=O)c1	-	-	.	-	-	-	-	-	-	-	-	-
CC(C)C[C@H](NC(=O)[C@@H]1CCCN1C(=O)[C@@H](N)Cc1ccc(O)cc1)C(=O)NCC(N)=O	-	-	-3.08	-	-	-	?	0.00572	-	?	-	-
O=C(NC(=C(Cl)Cl)P(=O)(c1ccccc1)c1ccccc1)c1ccccc1	-	-	-	-	-	-	.	.	.	.	.	.
C=C1C[C@@H]2[C@H](CC[C@]3(C)C(=O)CC[C@@H]23)[C@@]2(C)C=CC(=O)C=C12	-	.	-	-	-	.	.	.	.	.	.	.
Cc1cc(OCC(=O)O)c2c3c(c(=O)oc2c1)CCCC3	-	-	-	-	-	-	.	.	.	.	.	.
COc1cc(C(=S)N2CCOCC2)cc(OC)c1OC(=O)Cc1ccccc1	-	.	-5.39	-	-	-	?	0.00601	0.0205	-	-	-
CC(C)CC(NC(=O)C1CCCCC1)C(=O)N1CCC2(CC1)OCCO2 (configuration not stated)	-	-	.	-	-	-	.	.	.	.	.	.
COC(=O)c1ccc(COc2cc(C)cc3oc(=O)c4c(c23)CCCC4)o1	-	-	.	-	-	-	-	-	-	0.00491	?	-
CCCC/C(=N\O)c1c[nH]c2ccccc12	-	-	-	-	-	-	.	.	.	.	.	.
S=C1Nc2ccccc2Sc2ccccc21	-	.	47.5	-	-	-	0.0191	0.0748	-	0.0544	0.0528	0.0135
c1ccc2c(c1)Sc1ccccc1N2CC1CN2CCC1CC2 (configuration not stated)	.	.	-	-	-	-	.	.	.	.	.	.
O=C1C2CCCN2C(c2cccnc2)N1c1ccc(Cl)cc1 (configuration not stated)	-	-	-	-	-	-	.	.	.	.	.	.
CCOC(=O)C(=CNc1ccc(C(O)(C(=O)OCC)C(F)(F)F)cc1C)C(=O)OCC (configuration not stated)	-	-	-	-	-	-	.	.	.	.	.	.

Compound activity deposited in PubChem by several laboratories.
